In data set [1] the target is T1, Epoxide hydrolase 1 (Rattus norvegicus) (UniProt P07687).
T1 sequence (whole entry): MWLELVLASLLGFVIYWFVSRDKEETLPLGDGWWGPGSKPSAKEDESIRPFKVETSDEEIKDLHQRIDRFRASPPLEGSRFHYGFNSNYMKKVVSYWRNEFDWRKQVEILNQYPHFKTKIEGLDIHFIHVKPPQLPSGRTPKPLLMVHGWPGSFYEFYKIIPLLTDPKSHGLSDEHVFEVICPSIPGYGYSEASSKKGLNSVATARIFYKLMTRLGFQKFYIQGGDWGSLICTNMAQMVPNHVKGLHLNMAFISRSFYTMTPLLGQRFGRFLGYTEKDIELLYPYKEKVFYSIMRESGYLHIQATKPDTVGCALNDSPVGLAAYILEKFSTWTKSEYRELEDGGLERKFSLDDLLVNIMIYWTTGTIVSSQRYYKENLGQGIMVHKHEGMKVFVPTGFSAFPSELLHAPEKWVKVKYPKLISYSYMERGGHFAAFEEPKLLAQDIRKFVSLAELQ
As to the kind of experiment: Enhanced styrene oxide hydrolase activity pH 8.7. Format: functional. The gist of the method:
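Imidazoles were added from aqueous solution, with diluted HCl or solvent in reference tubes, and incubated 10 min at 37 °C. Hexane stopped the reaction; tubes were run in duplicate. E100 (the concentration giving a 100% rise) came from the linear concentration-effect plot; mean ± SD over n rats.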

The species entered for data set [2] is Rattus norvegicus. As to the kind of experiment: Enhancement of styrene hydrolase activity was determined in male wistar rat hepatic microsomes given to phenobarbital treated rats. The settings on record: Liver. In a few lines: (§1)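 Rats were given phenobarbital 80 mg/kg ip daily for 3 days before washed hepatic microsomes were prepared. Ratio of activity with vs without derivative, from 3-4 rats or individual values.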

Data set [3] is filed under the species Rattus norvegicus. Kind of data set: Maximum enhancement of styrene oxide hydrolase activity was reported at compound concentration of 1e-2M.
Data set [4] addresses T1, Epoxide hydrolase 1 (Rattus norvegicus). Kind of data set: (§2) Enhancement of epoxide hydrolase activity. In a few lines:
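Microsomes from untreated rats, or rats given PB 80 mg/kg or 3MC 40 mg/kg ip daily for 3 days; 0.1-0.2 mg protein, 0.25 M Tris-Cl pH 8.7, 0.03% Tween-80. Value is the ratio of activity with to without derivative; mean ± SD, 3-4 rats.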

The species entered for data set [5] is Rattus norvegicus. Kind of data set: Enhancement of styrene hydrolase activity was determined in male wistar rat hepatic microsomes given to untreated rats. Conditions: Liver. The gist of the method: (§3)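 Hepatic microsomes (washed) from untreated male Wistar rats (200 ± 20 g). Incubation: 0.25 M Tris-Cl pH 8.7, 0.03% Tween-80, 0.1-0.2 mg protein, 37 °C, 10 min, stopped with hexanes, duplicate tubes. Enhancement is the activity ratio with/without derivative, mean ± SD of 3-4 rats.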

The nature of data set [6]: Partition coefficient (logP). Format: physicochemical. Conditions: octanol/water.
The species entered for data set [7] is Rattus norvegicus. Kind of data set: Enhancement of styrene hydrolase activity was determined in male wistar rat hepatic microsomes given to 3-methylcholanthrene treated rats. The settings on record: Liver. In a few lines: (§4)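 Male Wistar rats were pretreated ip with 3-methylcholanthrene 40 mg/kg daily for 3 days; washed liver microsomes were then prepared. Reported as activity ratio ± SD, n = 3-4 or individual.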

For data set [8], the species on record is Rattus norvegicus. As to the kind of experiment: Maximum enhancement of styrene oxide hydrolase activity was reported at compound concentration of 5e-3 M.
For data set [9], the species on record is Rattus norvegicus. As to the kind of experiment: Maximum enhancement of styrene oxide hydrolase activity was reported at compound concentration of 1e-3 M.
Data set [10] addresses T1, Epoxide hydrolase 1 (Rattus norvegicus). The data set is described as §2. In a few lines:
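Microsomes from untreated rats with a concentration series of N-1-substituted imidazoles added from aqueous solution. Styrene oxide hydrolysis in 0.25 M Tris-Cl pH 8.7, 0.03% Tween-80, 10 min, duplicate tubes, no-tissue blanks. E100 is the concentration giving 100% enhancement, read from the linear concentration-effect range using at least three concentrations on each side. Mean ± SD over individual rats.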
This is another data set of the same source.

For data set [11], the species on record is Rattus norvegicus. As to the kind of experiment: Maximum enhancement of styrene oxide hydrolase activity was reported at compound concentration of 1e-4M. In a few lines:
(§5)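 Washed liver microsomes from untreated male Wistar rats (200 ± 20 g), stored at -20 °C. Tubes (0.145 mL) held 0.25 M Tris-Cl pH 8.7, 0.03% Tween-80, 0.1-0.2 mg microsomal protein and ¹⁴C-styrene oxide. Imidazoles were added from aqueous solution, in duplicate tubes at each concentration. Incubation was 10 min at 37 °C, stopped with hexanes. Maximum enhancement is the highest activity ratio (with/without additive) observed; mean ± SD over individual rats.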

For data set [12], the species on record is Rattus norvegicus. Kind of data set: Enhancement of styrene hydrolase activity was determined in male wistar rat hepatic microsomes given to 3-methylcholanthrene treated rats. Conditions: Liver. In a few lines: as §4
For data set [13], the species on record is Rattus norvegicus. As to the kind of experiment: Enhancement of styrene hydrolase activity was determined in male wistar rat hepatic microsomes given to untreated rats. Conditions: Liver. In a few lines: as §3
The species named for data set [14] is Rattus norvegicus. As to the kind of experiment: Enhancement of styrene hydrolase activity was determined in male wistar rat hepatic microsomes given to phenobarbital treated rats. The settings on record: Liver. In a few lines: as §1
The species entered for data set [15] is Rattus norvegicus. As to the kind of experiment: Maximum enhancement of styrene oxide hydrolase activity was reported at compound concentration of 5e-2M.
The species named for data set [16] is Rattus norvegicus. As to the kind of experiment: Maximum enhancement of styrene oxide hydrolase activity was reported at compound concentration of 1e-1M.
The species named for data set [17] is Rattus norvegicus. Kind of data set: Maximum enhancement of styrene oxide hydrolase activity was reported at compound concentration of 5e-4 M. The gist of the method:
as §5

The text below walks through data of ChEMBL document CHEMBL1122923, “Structural features of imidazole derivatives that enhance styrene oxide hydrolase activity in rat hepatic microsomes” (J Med Chem, 1985).

Each structure is given as a SMILES string.

As a reminder, the logP is the decadic logarithm of the partition coefficient of the neutral form, usually between octanol and water. As to `c1ccc(-n2ccnc2)cc1`, in [1], the E100 was found to be 330 µM. The Enhancement amounted to 3.15 in the data set filed under Rattus norvegicus [2], 3.34 in the data set filed under Rattus norvegicus [5] and 3.75 in the data set filed under Rattus norvegicus [7]. Also, in the data set filed under Rattus norvegicus [3], the Max enhancement is 4.7. Besides, the Log 1/E100 in data set [4] was determined as 3.48. Moreover, the logP in [6] (read-out: logP) was 1.48.

As for `Fc1ccc(-n2ccnc2)cc1`, the E100 in [1] stood at 550 µM. Moreover, in [4], the Log 1/E100 amounted to 3.26. Besides, the lipophilicity (logP) in data set [6] (read-out: logP) is 1.67. In addition, in the data set filed under Rattus norvegicus [8], the Max enhancement is 4.4.

Turning to `O=[N+]([O-])c1ccc(-n2ccnc2)cc1`, the E100 in data set [1] turned out to be 3900 µM. Besides, the Max enhancement in the data set filed under Rattus norvegicus [9] was 1.3. Further, the Log 1/E100 in data set [4] was found to be 2.4. Besides, the logP in data set [6] (read-out: logP) worked out at 1.19.

In the case of `Clc1ccccc1C(c1ccccc1)(c1ccccc1)n1ccnc1` [CLOTRIMAZOLE], the E100 in data set [1] amounted to 6.2 µM. Besides, in data set [10], the Log 1/E100 was 5.21. In the data set listed under Rattus norvegicus [11], the Max enhancement turned out to be 5.4. Moreover, the lipophilicity (logP) in data set [6] was 6.14.

Turning to `c1ccc(Cn2ccnc2)cc1` [BENZYLIMIDAZOLE], in data set [1], the E100 turned out to be 230 µM. Moreover, in [4], the Log 1/E100 worked out at 3.64. In addition, the logP in [6] (read-out: logP) was 2.01. Further, in the data set listed under Rattus norvegicus [8], the Max enhancement was 5.7.

Turning to `c1ccc(-c2c[nH]cn2)cc1`, the results for the Enhancement in the data set filed under Rattus norvegicus [12], in the data set listed under Rattus norvegicus [13] and in the data set listed under Rattus norvegicus [14] were 2.61, 2.3 and 2.45, respectively.

As for `Cn1ccnc1` [1-METHYLIMIDAZOLE], the E100 in data set [1] turned out to be 12000 µM. Also, the Max enhancement in the data set listed under Rattus norvegicus [15] is 3.9. Besides, the Log 1/E100 in data set [4] was found to be 1.94. Also, the logP in data set [6] (read-out: logP) turned out to be 0.28.

As to `c1c[nH]cn1` [IMIDAZOLE], in [1], the E100 came out at 8800 µM. In the data set listed under Rattus norvegicus [16], the Max enhancement is 5.1. Further, the Log 1/E100 in data set [10] is 2.05. In [6] (read-out: logP), the lipophilicity (logP) is -0.42.

Consider `Oc1ccc(-n2ccnc2)cc1`, for which the E100 in [1] was 240 µM. Besides, the Max enhancement in the data set filed under Rattus norvegicus [9] worked out at 3.8. For the same compound, in [4], the Log 1/E100 came out at 3.62. Further, in [6] (read-out: logP), the lipophilicity (logP) amounted to 0.94.

Turning to `CCn1ccnc1`, the E100 in [1] is 2800 µM. For the same compound, the Max enhancement in the data set listed under Rattus norvegicus [15] was 4.6. Besides, the Log 1/E100 in [10] came to 2.55. The logP in data set [6] (read-out: logP) was determined as 0.81.

On to `Clc1ccc(COC(Cn2ccnc2)c2ccc(Cl)cc2Cl)c(Cl)c1` (centres undefined) [MICONAZOLE], for which, in data set [1], the E100 amounted to 84 µM. The Max enhancement in the data set filed under Rattus norvegicus [17] was found to be 3.1. Also, in data set [4], the Log 1/E100 is 4.08. In data set [6] (read-out: logP), the logP was 5.84.

With `c1ccc(C2NCCN2)cc1`, the Enhancement in the data set filed under Rattus norvegicus [2] is 1.11; in the data set filed under Rattus norvegicus [5], 1.19; in the data set filed under Rattus norvegicus [7] it was 1.15.

Take `c1ccc(-c2ncc[nH]2)cc1`: the Enhancement in the data set listed under Rattus norvegicus [12] came out at 2.09; in the data set listed under Rattus norvegicus [13], 2; in the data set filed under Rattus norvegicus [14] it was 1.99.

Turning to `CC(=O)N1CCN(c2ccc(OCC3COC(Cn4ccnc4)(c4ccc(Cl)cc4Cl)O3)cc2)CC1` (centres undefined), the E100 in [1] stood at 54 µM. The Max enhancement in the data set listed under Rattus norvegicus [9] amounted to 3.3.
